Measured values: ChEMBL document CHEMBL4613215, “Structure-Activity Relationships for a Series of (Bis(4-fluorophenyl)methyl)sulfinyl Alkyl Alicyclic Amines at the Dopamine Transporter: Functionalizing the Terminal Nitrogen Affects Affinity, Selectivity, and Metabolic Stability” (J Med Chem, 2020)

Assays:
[1] = target: Sodium-dependent serotonin transporter (Rattus norvegicus, UniProt P31652); test: Displacement of [3H]citalopram from SERT in Sprague-Dawley rat midbrain membranes incubated for 60 mins by microbeta scintillation counting method; type: cell membranes, Membrane
Sodium-dependent serotonin transporter, sequence (P31652 whole entry): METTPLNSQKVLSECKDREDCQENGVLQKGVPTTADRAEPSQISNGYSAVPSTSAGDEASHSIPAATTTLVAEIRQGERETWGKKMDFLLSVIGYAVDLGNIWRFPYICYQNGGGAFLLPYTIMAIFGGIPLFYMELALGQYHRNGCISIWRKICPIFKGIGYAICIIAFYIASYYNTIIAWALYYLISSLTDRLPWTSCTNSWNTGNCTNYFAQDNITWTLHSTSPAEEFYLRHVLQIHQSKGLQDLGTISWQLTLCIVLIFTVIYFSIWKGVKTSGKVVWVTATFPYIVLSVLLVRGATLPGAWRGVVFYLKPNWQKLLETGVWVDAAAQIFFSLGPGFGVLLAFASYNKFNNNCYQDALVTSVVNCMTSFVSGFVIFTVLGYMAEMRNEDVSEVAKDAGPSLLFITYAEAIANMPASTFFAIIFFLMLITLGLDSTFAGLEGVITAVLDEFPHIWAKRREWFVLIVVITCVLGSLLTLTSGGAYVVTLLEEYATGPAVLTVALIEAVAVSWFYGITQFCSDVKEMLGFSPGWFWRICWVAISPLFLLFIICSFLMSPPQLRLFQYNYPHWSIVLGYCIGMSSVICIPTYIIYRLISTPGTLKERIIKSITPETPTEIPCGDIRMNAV

[2] = target: Sodium-dependent dopamine transporter (Rattus norvegicus, UniProt P23977); test: Displacement of [3H]WIN35428 from DAT in Sprague-Dawley rat striatum membranes incubated for 120 mins by microbeta scintillation counting method; type: cell membranes, Membrane
Sodium-dependent dopamine transporter (Rattus norvegicus, UniProt P23977), sequence (P23977 whole entry): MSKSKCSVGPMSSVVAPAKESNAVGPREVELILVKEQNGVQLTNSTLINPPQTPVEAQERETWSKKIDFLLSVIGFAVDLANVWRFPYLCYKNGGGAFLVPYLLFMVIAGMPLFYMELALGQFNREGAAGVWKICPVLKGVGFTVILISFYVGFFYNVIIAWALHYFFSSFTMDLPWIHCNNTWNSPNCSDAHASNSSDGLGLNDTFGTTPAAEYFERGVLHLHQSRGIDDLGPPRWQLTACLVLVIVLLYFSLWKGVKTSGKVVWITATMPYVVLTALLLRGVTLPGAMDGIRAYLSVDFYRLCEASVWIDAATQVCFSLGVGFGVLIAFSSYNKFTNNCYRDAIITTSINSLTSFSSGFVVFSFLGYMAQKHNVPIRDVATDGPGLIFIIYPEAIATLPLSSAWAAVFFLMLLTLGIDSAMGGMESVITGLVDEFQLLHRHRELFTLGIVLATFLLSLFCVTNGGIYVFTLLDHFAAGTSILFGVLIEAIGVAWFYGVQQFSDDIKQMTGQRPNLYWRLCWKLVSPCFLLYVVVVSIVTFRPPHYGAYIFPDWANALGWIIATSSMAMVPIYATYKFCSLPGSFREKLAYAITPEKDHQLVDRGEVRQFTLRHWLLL

Rattus norvegicus = species on record: Rattus norvegicus; test: Selectivity ratio of Ki for displacement of [3H]citalopram from in SERT Sprague-Dawley rat midbrain membranes to Ki for displacement of [3H]WIN 35428 from DAT in Sprague-Dawley rat striatum membranes
[3] = target: Sigma non-opioid intracellular receptor 1 (Cavia porcellus, UniProt Q60492); test: Displacement of [3H]-(+)-pentazocine from Sigma1 receptor in guinea pig cortex membranes incubated for 120 mins by microbeta scintillation counting method; type: cell membranes
Sigma non-opioid intracellular receptor 1, sequence (Q60492 whole entry): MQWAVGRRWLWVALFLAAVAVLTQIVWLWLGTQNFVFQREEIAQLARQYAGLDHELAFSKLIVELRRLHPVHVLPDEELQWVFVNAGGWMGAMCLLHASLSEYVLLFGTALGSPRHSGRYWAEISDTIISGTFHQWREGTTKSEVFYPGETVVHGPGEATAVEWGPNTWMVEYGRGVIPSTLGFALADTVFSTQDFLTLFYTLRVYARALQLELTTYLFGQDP

[4] = Stability in mouse liver microsomes at 10 uM after 60 mins in presence of NADPH by LC-MS/MS analysis; type: ADME, Microsome; conditions: 1 h
[5] = Effect on locomotor activity in mouse assessed as increase in total ambulations at 1 to 10 mg/kg, ip measured during 30 mins of 2 hrs test by open field test; type: ADME, organism-based; conditions: in vivo
Outline: (§1)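 Mice acclimatized ~2 h, injected i.p. then placed immediately in open-field chambers with infrared beam arrays; beam breaks over 2 h converted to distance; maximum distance per 30 min reported; n=6 per group, each mouse used once; two-way ANOVA (Drug, Dose) with Tukey post-hoc versus vehicle.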

[6] = Stability in human liver microsomes assessed as parent compound remaining at 10 uM after 60 mins in presence of NADPH by LC-MS/MS analysis; type: ADME, Microsome; conditions: read-out: Stability
[7] = Stability in mouse liver microsomes assessed as parent compound remaining at 10 uM after 60 mins in presence of NADPH by LC-MS/MS analysis; type: ADME, Microsome; conditions: read-out: Stability
[8] = Half life in human liver microsomes at 10 uM after 60 mins in presence of NADPH by LC-MS/MS analysis; type: ADME, Microsome; conditions: liver microsomes
[9] = target: T1, Sodium-dependent dopamine transporter (Homo sapiens, UniProt Q01959); test: Displacement of [3H]WIN35428 from DAT (unknown origin) transiently expressed in COS7 cells incubated for > 90 mins by beta scintillation counting method; type: cell-based, COS-7
T1 sequence (Q01959 whole entry): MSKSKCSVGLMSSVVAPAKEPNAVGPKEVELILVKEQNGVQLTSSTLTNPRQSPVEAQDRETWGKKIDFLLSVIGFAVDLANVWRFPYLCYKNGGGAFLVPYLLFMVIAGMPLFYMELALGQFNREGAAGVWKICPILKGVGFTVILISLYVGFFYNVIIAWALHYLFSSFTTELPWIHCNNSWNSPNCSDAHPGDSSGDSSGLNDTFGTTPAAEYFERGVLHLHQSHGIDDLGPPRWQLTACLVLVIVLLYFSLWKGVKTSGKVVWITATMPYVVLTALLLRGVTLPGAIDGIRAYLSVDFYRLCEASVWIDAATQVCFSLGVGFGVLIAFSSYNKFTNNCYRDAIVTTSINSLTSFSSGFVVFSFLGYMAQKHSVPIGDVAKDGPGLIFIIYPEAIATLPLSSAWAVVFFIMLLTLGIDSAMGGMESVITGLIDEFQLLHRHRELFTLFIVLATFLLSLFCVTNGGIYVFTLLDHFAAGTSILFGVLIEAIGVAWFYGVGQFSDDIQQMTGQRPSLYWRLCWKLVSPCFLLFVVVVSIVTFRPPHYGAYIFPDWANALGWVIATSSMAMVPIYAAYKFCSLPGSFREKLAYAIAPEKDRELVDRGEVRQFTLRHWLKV

Homo sapiens = species on record: Homo sapiens; test: Selectivity ratio of Ki for displacement of [3H]WIN35428 from DAT Y156F mutant (unknown origin) transiently expressed in COS7 cells to Ki for displacement of [3H]WIN35428 from DAT (unknown origin) transiently expressed in COS7 cells; type: cell-based
[10] = target: T1, Sodium-dependent dopamine transporter; test: Inhibition of human DAT transiently expressed in COS7 cells assessed as reduction in [3H]-DA uptake measured after 5 mins by beta-scintillation counting method; type: cell-based, COS-7
[11] = Displacement of [3H]WIN35428 from DAT Y156F mutant (unknown origin) transiently expressed in COS7 cells incubated for > 90 mins by beta scintillation counting method; type: cell-based, Homo sapiens; conditions: cos-7
[12] = Selectivity ratio of IC50 for inhibition of human ERG to Ki for displacement of [3H]WIN 35428 from DAT in Sprague-Dawley rat striatum membranes
[13] = Effect on locomotor activity in mouse assessed as increase in total ambulations at 3 to 56 mg/kg, ip measured during 30 mins of 2 hrs test by open field test; type: ADME, organism-based; conditions: in vivo; outline: as §1
[14] = Half life in mouse liver microsomes at 10 uM in presence of NADPH by LC-MS/MS analysis; type: ADME, Microsome
[15] = Half life in rat liver microsomes at 10 uM in presence of NADPH generating system by LC-MS/MS analysis; type: ADME, Microsome
[16] = target: Voltage-gated inwardly rectifying potassium channel KCNH2 (Homo sapiens, UniProt Q12809); test: Inhibition of human ERG
Voltage-gated inwardly rectifying potassium channel KCNH2, sequence (Q12809 whole entry): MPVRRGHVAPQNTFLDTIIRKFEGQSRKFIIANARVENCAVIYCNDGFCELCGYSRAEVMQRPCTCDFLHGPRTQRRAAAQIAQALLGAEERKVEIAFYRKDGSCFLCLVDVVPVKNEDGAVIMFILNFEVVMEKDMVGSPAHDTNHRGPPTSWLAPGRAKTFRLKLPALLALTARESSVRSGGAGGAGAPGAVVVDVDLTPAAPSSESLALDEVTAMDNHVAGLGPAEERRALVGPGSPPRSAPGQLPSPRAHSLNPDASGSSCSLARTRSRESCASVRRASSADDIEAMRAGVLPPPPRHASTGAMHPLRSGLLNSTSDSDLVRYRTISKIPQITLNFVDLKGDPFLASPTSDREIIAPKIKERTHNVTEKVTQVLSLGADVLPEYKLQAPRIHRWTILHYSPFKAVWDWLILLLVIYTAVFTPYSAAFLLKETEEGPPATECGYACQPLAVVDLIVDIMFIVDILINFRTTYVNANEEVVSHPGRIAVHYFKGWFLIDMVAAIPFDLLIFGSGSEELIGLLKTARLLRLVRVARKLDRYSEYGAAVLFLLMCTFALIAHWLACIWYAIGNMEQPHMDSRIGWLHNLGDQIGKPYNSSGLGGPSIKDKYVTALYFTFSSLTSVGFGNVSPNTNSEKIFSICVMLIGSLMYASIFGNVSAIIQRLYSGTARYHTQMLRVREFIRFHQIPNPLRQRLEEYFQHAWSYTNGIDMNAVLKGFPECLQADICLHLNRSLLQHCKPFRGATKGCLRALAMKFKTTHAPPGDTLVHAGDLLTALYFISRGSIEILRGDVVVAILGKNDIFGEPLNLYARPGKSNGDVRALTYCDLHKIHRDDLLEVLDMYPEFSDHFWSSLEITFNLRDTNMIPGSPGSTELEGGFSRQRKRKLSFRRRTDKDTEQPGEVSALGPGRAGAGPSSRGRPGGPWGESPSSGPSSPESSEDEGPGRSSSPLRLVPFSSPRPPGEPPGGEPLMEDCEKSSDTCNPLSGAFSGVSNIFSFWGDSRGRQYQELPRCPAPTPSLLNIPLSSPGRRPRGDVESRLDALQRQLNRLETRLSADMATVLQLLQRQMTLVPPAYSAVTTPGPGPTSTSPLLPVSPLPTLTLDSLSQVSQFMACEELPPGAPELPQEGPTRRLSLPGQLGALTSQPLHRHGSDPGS

[17] = Effect on locomotor activity in mouse assessed as increase in total ambulations at 3 to 30 mg/kg, ip measured during 30 mins of 2 hrs test by open field test; type: ADME, organism-based; conditions: in vivo; outline: as §1

| Structure (SMILES) | Ki [1] [nM] | Ki [2] [nM] | Ratio Ki (Rattus norvegicus) | Ki [3] [nM] | Stability [4] | also measured |
| --- | --- | --- | --- | --- | --- | --- |
| [O-][S+](CCN1CCN(CC(O)Cc2ccc(C(F)(F)F)cc2)CC1)C(c1ccc(F)cc1)c1ccc(F)cc1 (stereo not drawn) | 11600 | 11.7 | 991 | 147 | Unstable |  |
| C[C@H](O)CN1[C@H](C)CN(CCSC(c2ccc(F)cc2)c2ccc(F)cc2)C[C@@H]1C | 15600 | 28.5 |  | 5.95 |  | Activity [5]: Non-Toxic; remaining at 1 h, 10 µM [6]: > 30%; remaining at 1 h, 10 µM [7]: 10%; half-life at 10 µM [8]: > 0.667 h |
| OC(CN1CCC2(CCN(CCSC(c3ccc(F)cc3)c3ccc(F)cc3)CC2)C1)c1ccccc1 (stereo not drawn) |  | 127 | 1 | 45.5 |  | Ki [9]: 104 nM; Ratio Ki (Homo sapiens): 2.3; Ki [10]: 268 nM; remaining at 1 h, 10 µM [7]: 30 to 44%; Ki [11]: 239 nM; Selectivity ratio [12]: 13 |
| CC(O)CN1CCN(CC[S+]([O-])C(c2ccc(F)cc2)c2ccc(F)cc2)CC1 (stereo not drawn) |  |  |  |  |  | Activity [13]: Non-Toxic; half-life at 10 µM [14]: 2.1 h; half-life at 10 µM [15]: 2.1 h |
| C[C@@H]1CN(CC[S+]([O-])C(c2ccc(F)cc2)c2ccc(F)cc2)C[C@H](C)N1CC(O)Cc1ccccc1 (stereo partly drawn) |  |  | 379 | 75.4 |  | Ki [9]: 3.83 nM; Ratio Ki (Homo sapiens): 5.8; Ki [10]: 11.1 nM; remaining at 1 h, 10 µM [7]: < 10%; IC50 [16]: 91.5 nM; Ki [11]: 19.1 nM; Selectivity ratio [12]: 30 |
| CCC(=O)N1CCN(CCSC(c2ccc(F)cc2)c2ccc(F)cc2)CC1 | 2490 | 5080 | 0.5 | 33.2 |  |  |
| C[C@H](O)CN1CCN(CCSC(c2ccc(F)cc2)c2ccc(F)cc2)CC1 | 3940 | 37.9 | 104 | 2.58 |  |  |
| C[C@H](O)CN1CCN(CC[S+]([O-])C(c2ccc(F)cc2)c2ccc(F)cc2)CC1 (stereo partly drawn) | 200000 | 536 |  | 284 | Stable |  |
| [O-][S+](CCCN1CCN(CCCc2ccccc2)CC1)C(c1ccc(F)cc1)c1ccc(F)cc1 (stereo not drawn) | 1100 | 40.3 | 27 | 39.4 | Unstable |  |
| COc1ccc(CC(O)CN2CCN(CC[S+]([O-])C(c3ccc(F)cc3)c3ccc(F)cc3)CC2)cc1 (stereo not drawn) | 14600 | 3.01 | 4850 | 31.8 | Unstable |  |
| C[C@@H](O)CN1CCN(CCSC(c2ccc(F)cc2)c2ccc(F)cc2)CC1 | 2840 | 73.2 | 40 | 3.03 |  |  |
| Fc1ccc(C(SCCCN2CCN(CCCc3ccccc3)CC2)c2ccc(F)cc2)cc1 | 1060 | 8.68 | 122 | 29.2 |  |  |
| [O-][S+](CCN1CCN(C[C@@H](O)Cc2ccccc2)CC1)C(c1ccc(F)cc1)c1ccc(F)cc1 (stereo partly drawn) | 21300 | 1.34 | 15900 | 27.4 | Unstable |  |
| C[C@@H]1CN(CCSC(c2ccc(F)cc2)c2ccc(F)cc2)C[C@H](C)N1CC(O)Cc1ccccc1 (stereo partly drawn) |  |  | 805 | 15.2 |  |  |
| [O-][S+](CCN1CCN(CC(O)Cc2ccc(F)cc2)CC1)C(c1ccc(F)cc1)c1ccc(F)cc1 (stereo not drawn) | 12300 | 1.29 | 9540 | 73.7 | Unstable |  |
| OC(Cc1ccc(F)cc1)CN1CCN(CCSC(c2ccc(F)cc2)c2ccc(F)cc2)CC1 (stereo not drawn) | 1370 | 1.72 | 796 | 29.4 | Unstable |  |
| COC(=O)[C@H]1[C@@H](OC(=O)c2ccccc2)C[C@@H]2CC[C@H]1N2C [COCAINE] |  |  |  |  |  | Activity [17]: Toxic |
| O=C(CCc1ccccc1)N1CCN(CCSC(c2ccc(F)cc2)c2ccc(F)cc2)CC1 | 2540 | 2830 | 0.9 | 294 |  |  |
| COc1ccc(CC(O)CN2CCN(CCSC(c3ccc(F)cc3)c3ccc(F)cc3)CC2)cc1 (stereo not drawn) | 1420 | 1.91 | 743 | 9.65 |  |  |
| C[C@@H](O)CN1CCN(CC[S+]([O-])C(c2ccc(F)cc2)c2ccc(F)cc2)CC1 (stereo partly drawn) | 81500 | 782 |  | 902 | Stable |  |
| CC(O)CN1CCC2(CCN(CC[S+]([O-])C(c3ccc(F)cc3)c3ccc(F)cc3)CC2)C1 (stereo not drawn) |  |  | 1.4 | 65.1 |  |  |
| C[C@@H]1CN(CCSC(c2ccc(F)cc2)c2ccc(F)cc2)C[C@H](C)N1 | 13100 | 92.3 | 141 | 111 |  |  |
| C[C@@H]1CN(CCSC(c2ccc(F)cc2)c2ccc(F)cc2)C[C@H](C)N1C[C@@H](C)O | 19800 | 39.4 |  | 2.19 |  | Activity [5]: Non-Toxic; remaining at 1 h, 10 µM [6]: > 30%; remaining at 1 h, 10 µM [7]: 30%; half-life at 10 µM [8]: > 0.667 h |
| O[C@H](Cc1ccccc1)CN1CCN(CCSC(c2ccc(F)cc2)c2ccc(F)cc2)CC1 | 813 | 3.93 | 207 | 23.6 | Unstable |  |
| OC(Cc1ccc(C(F)(F)F)cc1)CN1CCN(CCSC(c2ccc(F)cc2)c2ccc(F)cc2)CC1 (stereo not drawn) | 4480 | 23.4 | 191 | 187 |  |  |
| CC(O)CN1CCN(CCSC(c2ccc(F)cc2)c2ccc(F)cc2)CC1 (stereo not drawn) |  |  |  |  |  | half-life at 10 µM [15]: 0.233 h |
| O[C@@H](Cc1ccccc1)CN1CCN(CCSC(c2ccc(F)cc2)c2ccc(F)cc2)CC1 | 1390 | 1.53 | 908 | 7.72 | Unstable |  |
| CC(=O)CN1CCN(CCSC(c2ccc(F)cc2)c2ccc(F)cc2)CC1 | 17400 | 182 | 96 | 1.08 |  |  |
| [O-][S+](CCN1CCN(C[C@H](O)Cc2ccccc2)CC1)C(c1ccc(F)cc1)c1ccc(F)cc1 (stereo partly drawn) | 18700 | 3.63 | 5150 | 331 | Unstable |  |
| CC(O)CN1[C@H](C)CN(CC[S+]([O-])C(c2ccc(F)cc2)c2ccc(F)cc2)C[C@@H]1C (stereo partly drawn) |  |  | 78 | 315 |  | Ki [9]: 406 nM; Ratio Ki (Homo sapiens): 7.5; Ki [10]: 552 nM; remaining at 1 h, 10 µM [7]: 30 to 44%; IC50 [16]: 7300 nM; Ki [11]: 3030 nM |
